From article PMC9884082 (Journal of Medicinal Chemistry, 2023) come the findings set out here.

In data set [1] the test system is CD133+/CXCR4+ (Dual Hi) HT-29 xenografts. In words: Dual Hi HT-29 xenograft after FUOX enrichment, oral G2C or IP G2.2. The format is in vivo, NCr nude mice. In short, it runs like this: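 1 × 10⁵ CD133⁺/CXCR4⁺ HT-29 cells were injected subcutaneously into NCr nude mice. Palpable tumors received 50 mg/kg 5-FU plus 5 mg/kg oxaliplatin IP weekly for 3 weeks. Mice were randomized to vehicle or test compound 100 mg/kg PO 5 times/week for 3 weeks, or, in a second experiment, parent 100 mg/kg IP 3 times/week. Xenograft single cells were assessed for 1–3° spheroids. CD133/CXCR4/LGR5 cells were quantified by flow cytometry (30 min staining, 4 °C).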

The test system of data set [2] is HT-29 monolayer culture. In words: Cell proliferation. In kind it is cell-based, human. Particulars: MTT, 60-72 h. In short, it runs like this:
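HT-29 cells kept as monolayers in DMEM:F-12 with 10% FBS and 1% penicillin/streptomycin, passaged before 70% confluence. About 2.5 × 10³ cells/well were incubated overnight (37 °C, 5% CO₂), then exposed to test compound for 60–72 h. MTT (5 mg/mL stock in PBS) was added for 2–3 h and crystals dissolved in DMSO. A590 was read and growth expressed as percent of vehicle; ≥3 replicates.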

Data set [3] can be described thus: Mouse tail bleeding study. In kind it is in vivo, wild-type ICR mice. Particulars: IV; NSGMs 1–100 mg/kg, enoxaparin 224 μg/kg.
The test system of data set [4] is intestinal crypt-derived organoids. In words: Ex vivo intestinal crypt-derived organoids from treated mice. In kind it is in vivo.
Data set [5] relates to HT-29 xenografts. In words: HT-29 xenograft after FUOX enrichment, IP G2C, FUOX or G2C+FUOX. In kind it is in vivo, NCr nude mice. In a few lines: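 1 × 10⁶ unsorted HT-29 cells were injected subcutaneously into NCr nude mice. Palpable tumors received 25 mg/kg 5-fluorouracil plus 2 mg/kg oxaliplatin IP weekly for 3 weeks. Mice were randomized to vehicle, test compound 50 mg/kg IP three times/week (8 doses), continued 5-FU/oxaliplatin, or both. Tumor volume was followed to sacrifice (n = 2/group) and compared with vehicle.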

For data set [6], the system named is pooled normal human plasma. In words: Human plasma clotting time. The format is biochemical. The note with it: ∼34 to ∼68 s. In a few lines: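 APTT was run in a fibrometer by one-stage recalcification. Test compound was mixed with citrated pooled normal human plasma and prewarmed APTT reagent (ellagic acid). After 4 min at 37 °C, clotting was started with prewarmed 25 mM CaCl₂ and time to clot recorded. A quadratic trend line fitted to the data gave the concentration doubling clotting time.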

Data set [7] is described as follows: Preliminary half-life experiments. In kind it is in vivo. Particulars: data not shown.
In data set [8] the test system is CD133+/CXCR4+ (Dual Hi) HT-29 xenografts. In words: Dual Hi HT-29 xenograft after FUOX enrichment, IP G5C or FUOX. The format is in vivo, NCr nude mice. The note with it: G5C 100 mg/kg IP; FUOX IP weekly. In short, it runs like this: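 1 × 10⁵ FACS-sorted CD133⁺/CXCR4⁺ HT-29 cells were injected subcutaneously into NCr nude mice. Palpable tumors were enriched in vivo with 25 mg/kg 5-fluorouracil plus 2 mg/kg oxaliplatin IP weekly for 3 weeks. Mice were then randomized to vehicle, the same regimen continued, or test compound 100 mg/kg IP three times/week (14 doses). Tumors (n = 2/group) were dissociated into single cells and 1–3° spheroids (50–150 μm) counted in low-adhesion EGF/FGF stem cell medium.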

“Also recorded” adds a separate entry of the source.

Take `CC(C)CCC[C@@H](C)[C@H]1CC[C@H]2[C@@H]3CC=C4C[C@@H](OCCOc5cc(-c6oc7cc(OS(=O)(=O)[O-])cc(OCCCOc8cc(OS(=O)(=O)[O-])cc9oc(-c%10ccc(OS(=O)(=O)[O-])c(OS(=O)(=O)[O-])c%10)c(OS(=O)(=O)[O-])c(=O)c89)c7c(=O)c6OS(=O)(=O)[O-])ccc5OS(=O)(=O)[O-])CC[C@]4(C)[C@H]3CC[C@]12C.[Na+].[Na+].[Na+].[Na+].[Na+].[Na+].[Na+]` [G2C, Sodium 4-(5-(3-((2-(3-(2-(((8S,9S,10R,13R,14S,17R)-10,13-Dimethyl-17-((R)-6-methylheptan-2-yl)-2,3,4,7,8,9,10,11,12,13,14,15,16,17-tetradecahydro-1H-cyclopenta[a]phenanthren-3-yl)oxy)ethoxy)-4-(sulfonatooxy)phenyl)-4-oxo-3,7-bis(sulfonatooxy)-4H-chromen-5-yl)oxy)propoxy)-4-oxo-3,7-bis(sulfonatooxy)-4H-chromen-2-yl)-1,2-phenylene Bis(sulfate)]: in data set [1] (daily oral G2C), the animal weight result is on record as “did not lose weight” and the “bleeding at the site of injection or in organs” value is “no obvious sign of major bleeding”. In addition, in data set [1] (experiment 1, G2C 100 mg/kg PO), the “3° spheroid formation from xenograft-derived cells” value is “significantly inhibited”. Besides, the “Dual Hi cell-induced tumor growth” value in data set [1] (experiment 1, G2C 100 mg/kg PO 5 times/week for 3 weeks) is recorded as “significantly inhibited Dual Hi cell-induced tumor growth”. For the same molecule, the “tumor growth compared to vehicle” value in data set [1] (experiment 2, G2.2 100 mg/kg IP 3 times/week, G2C 100 mg/kg PO 5 times/week, 3 weeks) was “seemed to reduce tumor growth; also recorded: higher growth inhibition”. Further, the “proportion of CD133+/CXCR4+ (Dual Hi) and LGR5 cells in xenografts” value in data set [1] (flow cytometry, oral G2C) is “significantly lower”. Moreover, the “blood chemistry compared to vehicle” value in data set [1] (oral G2C) is reported as “did not produce any significant change in blood chemistry”. Further, the “cytotoxicity under monolayer conditions” value in data set [2] is “significantly cytotoxic at ∼100 μM”. Also, the “blood loss, tail bleeding” value in data set [3] is reported as “did not exhibit much tail bleeding phenotype”. For the same molecule, the “ex vivo growth of organoids derived from intestinal crypts” value in data set [4] (after IP G2C 50 mg/kg alone or with FUOX) is reported as “did not inhibit ex vivo growth of organoids derived from intestinal crypts”. The “intestinal crypt-derived organoid growth” value in data set [4] (after oral G2C 100 mg/kg 5 times/week for 3 weeks) is given as “did not reduce intestinal crypt-derived organoid growths”. In addition, in data set [5] (G2C 50 mg/kg IP (Figure 6B)), the “inhibition of xenografts compared to vehicle” value is listed as 30%. In addition, the animal weight entry in data set [5] (G2C 50 mg/kg IP alone or with FUOX) is given as “no significant change in animal weight”. In data set [5] (Western blots), the “expression of DCAMKL1 and BMI-1 in xenograft lysate” value was “inhibition in the expression of DCAMKL1 (CSC marker) and BMI-1 (self-renewal marker)”. In addition, the “3 and 4° spheroid formation from xenograft-derived cells” value in data set [5] (ex vivo in CSC media, compared to vehicle) is given as “significant inhibition of self-renewing CSCs”. Further, the “concentration required for 2-fold increase in APTT” value in data set [6] is roughly 300 µM.
With `CC(C)CCC[C@@H](C)[C@H]1CC[C@H]2[C@@H]3CC=C4C[C@@H](OCCCCCOc5cc(-c6oc7cc(OS(=O)(=O)[O-])cc(OCCCOc8cc(OS(=O)(=O)[O-])cc9oc(-c%10ccc(OS(=O)(=O)[O-])c(OS(=O)(=O)[O-])c%10)c(OS(=O)(=O)[O-])c(=O)c89)c7c(=O)c6OS(=O)(=O)[O-])ccc5OS(=O)(=O)[O-])CC[C@]4(C)[C@H]3CC[C@]12C.[Na+].[Na+].[Na+].[Na+].[Na+].[Na+].[Na+]` [G5C, Sodium 4-(5-(3-((2-(3-((5-(((8S,9S,10R,13R,14S,17R)-10,13-Dimethyl-17-((R)-6-methylheptan-2-yl)-2,3,4,7,8,9,10,11,12,13,14,15,16,17-tetradecahydro-1H-cyclopenta[a]phenanthren-3-yl)oxy)pentyl)oxy)-4-(sulfonatooxy)phenyl)-4-oxo-3,7-bis(sulfonatooxy)-4H-chromen-5-yl)oxy)propoxy)-4-oxo-3,7-bis(sulfonatooxy)-4H-chromen-2-yl)-1,2-phenylene Bis(sulfate)], the “cytotoxicity under monolayer conditions” value in data set [2] is “essentially benign toward monolayer cancer cell culture even at ∼400 μM”. Further, in data set [7], the “increase in half-life over G2.2” value is recorded as roughly 50%. Also, the “blood loss, tail bleeding” value in data set [3] is reported as “did not exhibit much tail bleeding phenotype”. The “ex vivo 3° spheroid growth from xenograft cells” value in data set [8] is reported as “maintain inhibition”. Moreover, the “concentration required for 2-fold increase in APTT” value in data set [6] was roughly 200 µM.
